25 compounds from ChEMBL document CHEMBL1135770, “Synthesis and transporter binding properties of 3beta-[4'-(phenylalkyl, -phenylalkenyl, and -phenylalkynyl)phenyl]tropane-2beta-carboxylic acid methyl esters: evidence of a remote phenyl binding domain on the dopamine transporter” (J Med Chem, 2002) can be followed below.

For assay [1], the target named is T1, Norepinephrine transporter (Rattus norvegicus, UniProt Q9WTR4). The experiment in a line: Tested for the binding affinity towards Norepinephrine transporter in rat cerebral cortex by displacing [3H]nisoxetine radioligand. The assay is classed as tissue-based. The essentials:
(§1)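 Competition binding with 0.5 nM [³H]nisoxetine as final radioligand concentration.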

For assay [2], the target named is Sodium-dependent dopamine transporter (Rattus norvegicus, UniProt P23977). As to the kind of experiment: 50% Inhibition against dopamine transporter (DAT) in rat striatal tissue by displacing [3H]WIN-35428 radioligand. The assay is classed as tissue-based, Striatum. The essentials:
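Competition binding with 0.5 nM [³H]WIN35,428 as final radioligand concentration.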

The target in assay [3] is T2, Sodium-dependent serotonin transporter (Rattus norvegicus, UniProt P31652). As to the kind of experiment: Tested for the binding affinity towards Serotonin transporter in rat midbrain tissue by displacing [3H]paroxetine radioligand. The assay is classed as tissue-based. The method, boiled down: (§2)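 Competition binding with 0.2 nM [³H]paroxetine as final radioligand concentration.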

Assay [4] deals with T2, Sodium-dependent serotonin transporter. As to the kind of experiment: 50% Inhibition against Serotonin transporter in rat midbrain tissue by displacing [3H]paroxetine radioligand. In kind it is tissue-based. The method, boiled down: as §2
For assay [5], the target named is T1, Norepinephrine transporter. As to the kind of experiment: 50% Inhibition against Norepinephrine transporter in rat cerebral cortex by displacing [3H]nisoxetine radioligand. In kind it is tissue-based. The method, boiled down: as §1

T2 sequence (P31652 whole entry): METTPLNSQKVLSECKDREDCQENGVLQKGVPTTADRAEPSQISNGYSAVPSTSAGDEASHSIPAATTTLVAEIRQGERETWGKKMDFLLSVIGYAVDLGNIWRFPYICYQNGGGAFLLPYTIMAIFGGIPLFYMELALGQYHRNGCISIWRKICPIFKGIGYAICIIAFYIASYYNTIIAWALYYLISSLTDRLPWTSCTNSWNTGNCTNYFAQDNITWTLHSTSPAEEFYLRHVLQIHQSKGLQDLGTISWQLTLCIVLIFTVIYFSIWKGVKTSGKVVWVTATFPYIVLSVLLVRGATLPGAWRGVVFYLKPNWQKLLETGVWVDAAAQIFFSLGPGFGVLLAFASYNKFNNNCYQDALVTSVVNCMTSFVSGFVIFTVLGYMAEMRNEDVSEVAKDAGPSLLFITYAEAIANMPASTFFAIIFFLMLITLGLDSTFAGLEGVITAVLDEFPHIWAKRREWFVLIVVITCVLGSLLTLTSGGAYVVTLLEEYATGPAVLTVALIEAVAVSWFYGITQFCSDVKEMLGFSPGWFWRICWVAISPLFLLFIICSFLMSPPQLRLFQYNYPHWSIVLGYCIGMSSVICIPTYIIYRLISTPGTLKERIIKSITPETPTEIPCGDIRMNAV
T1 sequence (Q9WTR4 whole entry): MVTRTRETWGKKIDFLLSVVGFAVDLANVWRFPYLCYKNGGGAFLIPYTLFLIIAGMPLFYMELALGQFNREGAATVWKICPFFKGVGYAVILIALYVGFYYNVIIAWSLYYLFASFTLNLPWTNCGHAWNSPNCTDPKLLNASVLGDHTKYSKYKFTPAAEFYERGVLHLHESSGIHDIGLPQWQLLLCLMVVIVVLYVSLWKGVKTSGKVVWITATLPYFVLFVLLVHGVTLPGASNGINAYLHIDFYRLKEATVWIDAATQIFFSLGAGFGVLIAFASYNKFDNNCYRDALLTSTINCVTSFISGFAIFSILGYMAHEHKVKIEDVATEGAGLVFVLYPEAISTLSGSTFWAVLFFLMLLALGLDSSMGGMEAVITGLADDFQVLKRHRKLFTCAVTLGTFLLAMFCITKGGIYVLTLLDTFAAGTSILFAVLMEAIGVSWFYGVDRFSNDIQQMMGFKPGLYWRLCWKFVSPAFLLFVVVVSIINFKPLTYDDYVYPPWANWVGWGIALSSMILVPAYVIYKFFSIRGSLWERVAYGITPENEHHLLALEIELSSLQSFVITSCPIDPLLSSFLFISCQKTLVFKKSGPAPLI
Sodium-dependent dopamine transporter, sequence (P23977 whole entry): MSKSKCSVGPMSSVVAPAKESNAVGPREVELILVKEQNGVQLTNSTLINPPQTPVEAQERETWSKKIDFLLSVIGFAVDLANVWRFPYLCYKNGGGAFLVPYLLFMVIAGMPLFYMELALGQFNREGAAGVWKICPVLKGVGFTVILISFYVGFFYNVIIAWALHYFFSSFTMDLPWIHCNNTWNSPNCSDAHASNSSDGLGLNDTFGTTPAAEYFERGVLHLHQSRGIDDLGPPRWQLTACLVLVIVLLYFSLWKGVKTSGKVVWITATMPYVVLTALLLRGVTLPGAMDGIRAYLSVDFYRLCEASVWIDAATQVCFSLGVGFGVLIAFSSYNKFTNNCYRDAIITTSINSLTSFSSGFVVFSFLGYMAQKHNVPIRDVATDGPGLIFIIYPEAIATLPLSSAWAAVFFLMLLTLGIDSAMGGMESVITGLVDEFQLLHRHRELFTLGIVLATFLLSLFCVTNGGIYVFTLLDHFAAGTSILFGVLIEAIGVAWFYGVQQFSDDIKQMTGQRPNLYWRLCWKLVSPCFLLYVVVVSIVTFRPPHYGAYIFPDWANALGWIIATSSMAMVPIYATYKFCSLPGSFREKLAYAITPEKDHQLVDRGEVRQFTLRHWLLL

In general, Ki refers to the dissociation constant of the complex between target and ligand, obtained from inhibition or displacement. In assay [1], `COC(=O)[C@@H]1C2CC[C@H](C[C@@H]1c1ccccc1)N2C` showed a Ki of 55 nM.

The term IC50 denotes the concentration that inhibits the measured activity by half. A high value points to a need for much substance. `COC(=O)C1[C@@H](c2ccc(CCCCc3ccccc3)cc2)CC2CC[C@H]1N2C` (stereo partly specified): the figures for the IC50 in assay [2], in assay [4] and in assay [5] were 228 nM, 4820 nM and 2310 nM, respectively. The Ki worked out at 439 nM in assay [3] and 1390 nM in assay [1].

With `CCCc1ccc([C@H]2CC3CC[C@H](C2C(=O)OC)N3C)cc1` (stereo partly specified), the 50% inhibitory concentration (IC50) stood at 68.5 nM in assay [2], 70.4 nM in assay [4] and 3920 nM in assay [5]. The inhibitory constant (Ki) in assay [3] turned out to be 6.4 nM; in assay [1] it was 2360 nM.

Take `COC(=O)C1[C@@H](c2ccc3ccccc3c2)CC2CC[C@H]1N2C` (stereo partly specified): the values for the IC50 in assay [2], in assay [4] and in assay [5] were 0.51 nM, 0.8 nM and 21.1 nM, respectively. In addition, the inhibition constant Ki in assay [3] was determined as 0.07 nM; in assay [1] it was 12.7 nM.

`C=Cc1ccc([C@H]2CC3CC[C@H](C2C(=O)OC)N3C)cc1` (stereo partly specified): the results for the IC50 in assay [2], in assay [4] and in assay [5] were 1.24 nM, 9.5 nM and 78 nM, respectively. Besides, the Ki in assay [3] was 0.86 nM; in assay [1], 47 nM.

`CC#Cc1ccc([C@H]2CC3CC[C@H](C2C(=O)OC)N3C)cc1` (stereo partly specified): the figures for the IC50 in assay [2], in assay [4] and in assay [5] were 2.37 nM, 15.7 nM and 820 nM, respectively. In addition, the Ki in assay [3] worked out at 1.43 nM; in assay [1], 494 nM.

In the case of `COC(=O)C1[C@@H](c2ccc(C#CCCCCO)cc2)CC2CC[C@H]1N2C` (stereo partly specified), the IC50 in assay [2] is 57 nM; in assay [4], 828 nM; in assay [5], 9500 nM. The Ki turned out to be 75 nM in assay [3] and 5720 nM in assay [1].

On to `COC(=O)C1[C@@H](c2ccc(C#CCc3ccccc3)cc2)CC2CC[C@H]1N2C` (stereo partly specified), for which the half-inhibitory concentration (IC50) in assay [2] was found to be 1.82 nM; in assay [4], 13.1 nM; in assay [5] it was 27.4 nM. The results for the Ki in assay [3] and in assay [1] were 1.19 nM and 16.5 nM, respectively.

Consider `COC(=O)C1[C@@H](c2ccc(C#Cc3ccccc3)cc2)CC2CC[C@H]1N2C` (stereo partly specified), for which the IC50 worked out at 3.7 nM in assay [2], 46.8 nM in assay [4] and 347 nM in assay [5]. Moreover, the figures for the inhibitory constant (Ki) in assay [3] and in assay [1] were 4.3 nM and 209 nM, respectively.

For the compound `COC(=O)C1[C@@H](c2ccc(C#CCCc3ccccc3)cc2)CC2CC[C@H]1N2C` (stereo partly specified), the 50% inhibitory concentration (IC50) in assay [2] was found to be 6.28 nM; in assay [4], 2180 nM; in assay [5] it was 1470 nM. Also, the Ki turned out to be 198 nM in assay [3] and 885 nM in assay [1].

With `COC(=O)C1C(c2ccc3ccccc3c2)CC2CC[C@H]1N2C` (stereo partly specified), the IC50 in assay [2] came out at 1.1 nM; in assay [4] it was 11.4 nM; in assay [5], 70.2 nM. Also, the values for the inhibition constant Ki in assay [3] and in assay [1] were 1.05 nM and 42.3 nM, respectively.

For `COC(=O)C1[C@@H](c2ccc(C#CCCCc3ccccc3)cc2)CC2CC[C@H]1N2C` (stereo partly specified), the IC50 was determined as 300 nM in assay [2], 1340 nM in assay [4] and 4450 nM in assay [5]. The Ki in assay [3] came to 122 nM; in assay [1], 2680 nM.

For the compound `COC(=O)C1[C@@H](c2ccc(-c3ccccc3)cc2)CC2CC[C@H]1N2C` (stereo partly specified), the values for the IC50 in assay [2], in assay [4] and in assay [5] were 15.6 nM, 95.8 nM and 1480 nM, respectively. Besides, the Ki stood at 8.7 nM in assay [3] and 892 nM in assay [1].

`COC(=O)C1[C@@H](c2ccc(CCc3ccccc3)cc2)CC2CC[C@H]1N2C` (stereo partly specified): the half-maximal inhibitory concentration (IC50) in assay [2] amounted to 5.14 nM; in assay [4], 234 nM; in assay [5], 10.8 nM. The inhibition constant (Ki) was 21.3 nM in assay [3] and 6.5 nM in assay [1].

Regarding `COC(=O)C1[C@@H](c2ccc(CCCc3ccccc3)cc2)CC2CC[C@H]1N2C` (stereo partly specified), the IC50 was 351 nM in assay [2], 1240 nM in assay [4] and 14200 nM in assay [5]. Further, the Ki in assay [3] worked out at 113 nM; in assay [1] it was 8500 nM.

On to `C=C(c1ccccc1)c1ccc([C@H]2CC3CC[C@H](C2C(=O)OC)N3C)cc1` (stereo partly specified), for which the 50% inhibitory concentration (IC50) is 474 nM in assay [2], 2710 nM in assay [4] and 7060 nM in assay [5]. The Ki in assay [3] came to 246 nM; in assay [1], 4260 nM.

As to `COC(=O)C1[C@@H](c2ccc(Cc3ccccc3)cc2)CC2CC[C@H]1N2C` (stereo partly specified), the half-inhibitory concentration (IC50) came to 526 nM in assay [2], 7240 nM in assay [4] and 6670 nM in assay [5]. For the same compound, the inhibitory constant (Ki) in assay [3] turned out to be 658 nM; in assay [1], 606 nM.

Take `COC(=O)C1[C@@H](c2ccc(/C=C/Cc3ccccc3)cc2)CC2CC[C@H]1N2C` (stereo partly specified): the values for the IC50 in assay [2], in assay [4] and in assay [5] were 15.8 nM, 781 nM and 1250 nM, respectively. The results for the Ki in assay [3] and in assay [1] were 71 nM and 759 nM, respectively.

`COC(=O)C1[C@@H](c2ccc(/C=C\c3ccccc3)cc2)CC2CC[C@H]1N2C` (stereo partly specified): the IC50 in assay [2] is 11.7 nM.

Consider `COC(=O)C1[C@@H](c2ccc(/C=C/c3ccccc3)cc2)CC2CC[C@H]1N2C` (stereo partly specified), for which the IC50 in assay [2] was 3.09 nM; in assay [4], 335 nM; in assay [5], 1960 nM. Moreover, the Ki in assay [3] worked out at 30.5 nM; in assay [1] it was 1180 nM.

Turning to `C/C=C\c1ccc([C@H]2CC3CC[C@H](C2C(=O)OC)N3C)cc1` (stereo partly specified), the values for the half-inhibitory concentration (IC50) in assay [2], in assay [4] and in assay [5] were 5.29 nM, 11.4 nM and 1590 nM, respectively. Moreover, the Ki in assay [3] is 1.04 nM; in assay [1], 958 nM.

In turn, `COC(=O)C1C2CC[C@H](C[C@H]1c1ccc(C)cc1)N2C` (stereo partly specified) had a Ki in assay [1] of 36 nM. This compound also showed an IC50 in assay [5] of 60 nM.

`C#Cc1ccc([C@H]2CC3CC[C@H](C2C(=O)OC)N3C)cc1` (stereo partly specified): the concentration for half-maximal inhibition (IC50) in assay [2] turned out to be 1.2 nM; in assay [4], 4.4 nM; in assay [5] it was 83.2 nM. Further, the figures for the Ki in assay [3] and in assay [1] were 0.4 nM and 50.1 nM, respectively.

Regarding `CCc1ccc([C@H]2C[C@H]3CCC(C2C(=O)OC)N3C)cc1` (stereo partly specified), the Ki came out at 2.58 nM in assay [3] and 2360 nM in assay [1].

Take `COC(=O)C1=C(c2ccc3ccccc3c2)CC2CCC1N2C` (stereo unspecified): the IC50 in assay [2] worked out at 5.17 nM; in assay [4], 345 nM; in assay [5] it was 372 nM. For the same compound, the inhibitory constant (Ki) is 31.4 nM in assay [3] and 224 nM in assay [1].
